Data from PubChem BioAssay AID1624 (Sanford-Burnham Center for Chemical Genomics, 2009).

Tested on: PPC-1 cells, TRAIL potentiation, ATPlite luminescence, 24 h
Assay: TRAIL killing potentiation in PPC-1 cells, confirmation, cell-based, ATPlite luminescence (AID 1624)
Settings: stronger effect = higher value
Procedure, shortened: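 Test system: PPC-1 cells; Schedule: 4 h compound plus 24 h TRAIL, 37 °C; Doses: compound at 1.25 to 5 µM final concentration; Detection: ATPlite luminescence measuring cellular ATP; Probe or stimulus: TRAIL stimulus.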

[1] = compound alone cytotoxicity, at 5 µM
[2] = compound plus TRAIL, at 1.25 µM

`CCSc1nc(-c2ccccc2)nc(C(Cl)Cl)n1` gave a cytotoxicity with TRAIL (at 5 µM) of 96%, a cytotoxicity without TRAIL [1] of 41% and a cytotoxicity without TRAIL (compound alone, at 1.25 µM) of 18%. It also gave a cytotoxicity without TRAIL (compound alone, at 2.5 µM) of 26%, a cytotoxicity with TRAIL [2] of 43% and a cytotoxicity with TRAIL (compound plus TRAIL, at 2.5 µM) of 61%.

Work on `CSc1nc(-c2ccccc2)nc(C(Cl)Cl)n1` yielded a cytotoxicity with TRAIL (at 5 µM) of 100%, a cytotoxicity without TRAIL [1] of 56% and a cytotoxicity without TRAIL (compound alone, at 1.25 µM) of 52%. The cytotoxicity without TRAIL (compound alone, at 2.5 µM) was 56%, the cytotoxicity with TRAIL [2] was 83% and the cytotoxicity with TRAIL (compound plus TRAIL, at 2.5 µM) was 96%.

In the case of `CSc1nc(-c2ccc(C)cc2)nc(C(Cl)Cl)n1`, the cytotoxicity with TRAIL (at 5 µM) is reported as 100%, the cytotoxicity without TRAIL [1] is reported as 45% and the cytotoxicity without TRAIL (compound alone, at 1.25 µM) is reported as 49%. It also gave a cytotoxicity without TRAIL (compound alone, at 2.5 µM) of 48%, a cytotoxicity with TRAIL [2] of 94% and a cytotoxicity with TRAIL (compound plus TRAIL, at 2.5 µM) of 100%.
